The values below come from ChEMBL document CHEMBL4402612, “Heterodimeric Analogues of the Potent Y1R Antagonist 1229U91, Lacking One of the Pharmacophoric C-Terminal Structures, Retain Potent Y1R Affinity and Show Improved Selectivity over Y4R” (J Med Chem, 2020).

Molecules are shown by their SMILES. Positions of bridges follow the written chain, without caps; N, C: chain ends. Non-standard residues stand in square brackets, D forms with d. Residues, ends and D or L forms follow the SMILES beside them. Chains are numbered I, II in the order given. Orn = NCCC[C@H](N)C(=O)O; Dab = NCC[C@H](N)C(=O)O; Dap = NC[C@H](N)C(=O)O

The target in test [1] is T1, Neuropeptide Y receptor type 1 (Homo sapiens, UniProt P25929).
T1 sequence (P25929 whole entry): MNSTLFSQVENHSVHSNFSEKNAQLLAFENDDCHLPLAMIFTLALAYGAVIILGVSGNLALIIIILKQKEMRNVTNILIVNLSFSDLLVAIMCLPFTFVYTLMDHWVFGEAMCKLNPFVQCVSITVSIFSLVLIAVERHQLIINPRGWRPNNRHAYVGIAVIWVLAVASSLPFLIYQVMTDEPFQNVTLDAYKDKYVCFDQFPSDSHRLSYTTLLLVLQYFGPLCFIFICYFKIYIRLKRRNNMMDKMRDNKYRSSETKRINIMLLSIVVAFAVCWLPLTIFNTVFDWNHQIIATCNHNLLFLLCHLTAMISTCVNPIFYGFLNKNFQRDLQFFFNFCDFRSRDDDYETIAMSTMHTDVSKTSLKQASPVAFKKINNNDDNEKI
Briefly: Displacement of (sCy5)-[Lys2 Arg4]-BVD15 from GFP-tagged Y1R in human HEK293T cells assessed as inhibitory constant incubated for 5 mins followed by (sCy5)-[Lys2 Arg4]-BVD15 addition and measured after 30 mins by fluorescence based assay. In kind it is cell-based.

Test [2] addresses T2, Neuropeptide Y receptor type 4 (Homo sapiens, UniProt P50391). Briefly: Displacement of (sCy5)-[Lys2 Arg4]-BVD15 from GFP-tagged Y4R in human HEK293T cells assessed as inhibitory constant incubated for 5 mins followed by (sCy5)-[Lys2 Arg4]-BVD15 addition and measured after 30 mins by fluorescence based assay. In kind it is cell-based. In a few lines:
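Competitors (10^-10–10^-6 M) added in HBSS/0.1% BSA with H33342 for 5 min, then 100 nM final (sCy5)-[Lys²Arg⁴]-BVD15 for 30 min at 37 °C. Washed and imaged confocally; granule counts per cell. Non-specific binding with 100 nM PP.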

For the next test, the species on record is Homo sapiens. As to the kind of experiment: Selectivity index, ratio of Ki of GFP-tagged Y4R in human HEK293T cells to Ki GFP-tagged Y1R in human HEK293T cells. In kind it is cell-based. In a few lines: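 Ratio of mean Ki values, Y4/Y1, from whole-cell competition binding in tetracycline-induced 293TR Y1-GFP or Y4-GFP cells. Tracer was 100 nM (sCy5)-[Lys²Arg⁴]-BVD15, added after 5 min competitor preincubation, then 30 min at 37 °C, with imaging read-out.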

For test [3], the target named is T2, Neuropeptide Y receptor type 4. As to the kind of experiment: Agonist activity at Y4R in human HEK293T cells assessed as increase in beta-arrestin recruitment incubated for 60 mins by Hoechst 33342 dye based fluorescence analysis.
Test [4] shares this target. Briefly: Agonist activity at Y4R in human HEK293T cells assessed as increase in beta-arrestin recruitment incubated for 60 mins by Hoechst 33342 dye based fluorescence analysis relative to pancreatic polypeptide. (Recruitment of arrestin is a read-out of receptor activation apart from second messengers.)

T2 sequence (P50391 whole entry): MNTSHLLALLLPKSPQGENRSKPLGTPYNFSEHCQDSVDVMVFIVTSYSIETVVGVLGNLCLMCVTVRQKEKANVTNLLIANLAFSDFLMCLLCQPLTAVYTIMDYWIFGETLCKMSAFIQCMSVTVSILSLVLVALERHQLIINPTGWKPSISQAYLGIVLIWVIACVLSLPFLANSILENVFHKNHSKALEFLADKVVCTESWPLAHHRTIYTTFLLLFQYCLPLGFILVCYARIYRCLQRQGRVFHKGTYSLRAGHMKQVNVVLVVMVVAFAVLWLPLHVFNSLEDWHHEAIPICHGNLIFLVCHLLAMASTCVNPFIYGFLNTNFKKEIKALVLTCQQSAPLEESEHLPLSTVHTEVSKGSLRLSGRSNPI

The term Ki denotes the dissociation constant of the complex between target and ligand, obtained from inhibition or displacement. The EC50 is the concentration needed to bring the measured effect to its halfway point. `CC[C@H](C)[C@H](N)C(=O)N[C@H]1CCC(=O)NCCCC[C@@H](C(=O)N[C@@H](Cc2ccc(O)cc2)C(=O)N[C@@H](CCCNC(=N)N)C(=O)N[C@@H](CC(C)C)C(=O)N[C@@H](CCCNC(=N)N)C(=O)N[C@@H](Cc2ccc(O)cc2)C(N)=O)NC(=O)[C@@H]2CCCN2C(=O)[C@@H](NC(=O)[C@@H](N)[C@@H](C)CC)CCC(=O)NCCCC[C@@H](C(=O)N[C@@H](Cc2ccc(O)cc2)C(=O)N[C@@H](CCCNC(=N)N)C(=O)N[C@@H](CC(C)C)C(=O)N[C@@H](CCCNC(=N)N)C(=O)N[C@@H](Cc2ccc(O)cc2)C(N)=O)NC(=O)[C@@H]2CCCN2C1=O` (I: H-IEPKYRLRY-NH2 / II: H-IEPKYRLRY-NH2; amide I:2-II:4, I:4-II:2): the inhibitory constant (Ki) is 25.1 nM in test [1] and 158 nM in test [2]. In addition, the Ratio Ki in the test listed under Homo sapiens turned out to be 6.3. The EC50 in test [3] is 23.4 nM. Further, the Rmax in test [4] amounted to 56.4%.

For `CC[C@H](C)[C@H](N)C(=O)N[C@H]1CCC(=O)NCC[C@@H](C(=O)N[C@@H](Cc2ccc(O)cc2)C(=O)N[C@@H](CCCNC(=N)N)C(=O)N[C@@H](CC(C)C)C(=O)N[C@@H](CCCNC(=N)N)C(=O)N[C@@H](Cc2ccc(O)cc2)C(N)=O)NC(=O)[C@@H]2CCCN2C(=O)[C@@H](NC(=O)[C@@H](N)[C@@H](C)CC)CCC(=O)NCC[C@@H](C(=O)N[C@@H](Cc2ccc(O)cc2)C(=O)N[C@@H](CCCNC(=N)N)C(=O)N[C@@H](CC(C)C)C(=O)N[C@@H](CCCNC(=N)N)C(=O)N[C@@H](Cc2ccc(O)cc2)C(N)=O)NC(=O)[C@@H]2CCCN2C1=O` (I: H-IEP[Dab]YRLRY-NH2 / II: H-IEP[Dab]YRLRY-NH2; amide I:2-II:4, I:4-II:2), the values for the Ki in test [1] and in test [2] were 8.13 nM and 155 nM, respectively. Further, the Ratio Ki in the test filed under Homo sapiens worked out at 19. In addition, in test [3], the EC50 is 30.2 nM. Further, in test [4], the Rmax stood at 43.8%.

As to `CC[C@H](C)[C@H](N)C(=O)N[C@H]1CCC(=O)NC[C@@H](C(=O)N[C@@H](Cc2ccc(O)cc2)C(=O)N[C@@H](CCCNC(=N)N)C(=O)N[C@@H](CC(C)C)C(=O)N[C@@H](CCCNC(=N)N)C(=O)N[C@@H](Cc2ccc(O)cc2)C(N)=O)NC(=O)[C@@H]2CCCN2C(=O)[C@@H](NC(=O)[C@@H](N)[C@@H](C)CC)CCC(=O)NC[C@@H](C(=O)N[C@@H](C)C(=O)N[C@@H](CCCNC(=N)N)C(=O)N[C@@H](CC(C)C)C(=O)N[C@@H](CCCNC(=N)N)C(=O)N[C@@H](Cc2ccc(O)cc2)C(N)=O)NC(=O)[C@@H]2CCCN2C1=O` (I: H-IEP[Dap]ARLRY-NH2 / II: H-IEP[Dap]YRLRY-NH2; amide I:2-II:4, I:4-II:2), the Ki in test [1] is 2.34 nM; in test [2], 631 nM. The Ratio Ki in the test filed under Homo sapiens came to 269. The EC50 in test [3] is 37.2 nM. The Rmax in test [4] turned out to be 52.3%.

As for `CC[C@H](C)[C@H](N)C(=O)N[C@H]1CCC(=O)NC[C@@H](C(=O)N[C@@H](Cc2ccc(O)cc2)C(=O)N[C@@H](CCCNC(=N)N)C(=O)N[C@@H](CC(C)C)C(=O)N[C@@H](C)C(=O)N[C@@H](Cc2ccc(O)cc2)C(N)=O)NC(=O)[C@@H]2CCCN2C(=O)[C@@H](NC(=O)[C@@H](N)[C@@H](C)CC)CCC(=O)NC[C@@H](C(=O)N[C@@H](Cc2ccc(O)cc2)C(=O)N[C@@H](C)C(=O)N[C@@H](CC(C)C)C(=O)N[C@@H](CCCNC(=N)N)C(=O)N[C@@H](Cc2ccc(O)cc2)C(N)=O)NC(=O)[C@@H]2CCCN2C1=O` (I: H-IEP[Dap]YALRY-NH2 / II: H-IEP[Dap]YRLAY-NH2; amide I:2-II:4, I:4-II:2), the results for the Ki in test [1] and in test [2] were 31.6 nM and 912 nM, respectively. Besides, in the test listed under Homo sapiens, the Ratio Ki was found to be 32. For the same compound, the Rmax in test [4] is -9.5%.

With `CC[C@H](C)[C@H](N)C(=O)N[C@H]1CCC(=O)NC[C@@H](C(=O)N[C@@H](Cc2ccc(O)cc2)C(=O)N[C@@H](CCCNC(=N)N)C(=O)N[C@@H](CC(C)C)C(=O)N[C@@H](CCCNC(=N)N)C(=O)N[C@@H](Cc2ccc(O)cc2)C(N)=O)NC(=O)[C@@H]2CCCN2C(=O)[C@@H](NC(=O)[C@@H](N)[C@@H](C)CC)CCC(=O)NC[C@@H](C(=O)N[C@@H](Cc2ccc(O)cc2)C(=O)N[C@@H](CCCNC(=N)N)C(=O)N[C@@H](C)C(=O)N[C@@H](CCCNC(=N)N)C(=O)N[C@@H](Cc2ccc(O)cc2)C(N)=O)NC(=O)[C@@H]2CCCN2C1=O` (I: H-IEP[Dap]YRARY-NH2 / II: H-IEP[Dap]YRLRY-NH2; amide I:2-II:4, I:4-II:2), the values for the Ki in test [1] and in test [2] were 0.275 nM and 129 nM, respectively. Also, the Ratio Ki in the test filed under Homo sapiens turned out to be 427. Besides, the EC50 in test [3] is 12.9 nM. Further, the Rmax in test [4] was 48.2%.

Turning to `CC[C@H](C)[C@H](N)C(=O)N[C@H]1CCC(=O)NC[C@@H](C(=O)N[C@@H](Cc2ccc(O)cc2)C(=O)N[C@@H](CCCNC(=N)N)C(=O)N[C@@H](CC(C)C)C(=O)N[C@@H](CCCNC(=N)N)C(=O)N[C@@H](Cc2ccc(O)cc2)C(N)=O)NC(=O)[C@@H]2CCCN2C(=O)[C@@H](NC(=O)[C@@H](N)[C@@H](C)CC)CCC(=O)NC[C@@H](C(=O)N[C@@H](Cc2ccc(O)cc2)C(=O)N[C@@H](CCCNC(=N)N)C(=O)N[C@@H](CC(C)C)C(=O)N[C@@H](C)C(=O)N[C@@H](Cc2ccc(O)cc2)C(N)=O)NC(=O)[C@@H]2CCCN2C1=O` (I: H-IEP[Dap]YRLAY-NH2 / II: H-IEP[Dap]YRLRY-NH2; amide I:2-II:4, I:4-II:2), the Ki in test [1] was 0.363 nM; in test [2], 170 nM. Further, the Ratio Ki in the test listed under Homo sapiens was 427. The EC50 in test [3] was 5.13 nM. In test [4], the Rmax was found to be 50.2%.

On to `CC[C@H](C)[C@H](N)C(=O)N[C@H]1CCC(=O)NC[C@@H](C(=O)N[C@@H](Cc2ccc(O)cc2)C(=O)N[C@@H](CCCNC(=N)N)C(=O)N[C@@H](CC(C)C)C(=O)N[C@@H](CCCNC(=N)N)C(=O)N[C@@H](Cc2ccc(O)cc2)C(N)=O)NC(=O)[C@@H]2CCCN2C(=O)[C@@H](NC(=O)[C@@H](N)[C@@H](C)CC)CCC(=O)NC[C@@H](C(=O)N[C@@H](Cc2ccc(O)cc2)C(=O)N[C@@H](CCCNC(=N)N)C(=O)N[C@@H](CC(C)C)C(=O)N[C@@H](CCCNC(=N)N)C(=O)N[C@@H](C)C(N)=O)NC(=O)[C@@H]2CCCN2C1=O` (I: H-IEP[Dap]YRLRA-NH2 / II: H-IEP[Dap]YRLRY-NH2; amide I:2-II:4, I:4-II:2), for which the figures for the Ki in test [1] and in test [2] were 0.257 nM and 174 nM, respectively. Further, the Ratio Ki in the test listed under Homo sapiens came out at 676. The EC50 in test [3] is 6.76 nM. In addition, the Rmax in test [4] amounted to 55.2%.

In the case of `CC[C@H](C)[C@H](N)C(=O)N[C@H]1CCC(=O)NC[C@@H](C(=O)N[C@@H](Cc2ccc(O)cc2)C(=O)N[C@@H](CCCN=C(N)N)C(=O)N[C@@H](CC(C)C)C(=O)N[C@@H](CCCN=C(N)N)C(=O)N[C@@H](Cc2ccc(O)cc2)C(N)=O)NC(=O)[C@@H]2CCCN2C(=O)[C@@H](NC(=O)[C@@H](N)[C@@H](C)CC)CCC(=O)NC[C@@H](C(=O)N[C@@H](Cc2ccc(O)cc2)C(=O)N[C@@H](CCCN=C(N)N)C(=O)N[C@@H](CC(C)C)C(=O)N[C@@H](CCCN=C(N)N)C(=O)N[C@@H](Cc2ccc(O)cc2)C(N)=O)NC(=O)[C@@H]2CCCN2C1=O` (I: H-IEP[Dap]YRLRY-NH2 / II: H-IEP[Dap]YRLRY-NH2; amide I:2-II:4, I:4-II:2), the Ki was 0.295 to 1.02 nM in test [1] and 41.7 to 89.1 nM in test [2]. The Ratio Ki in the test listed under Homo sapiens fell in the range of 87 to 141. In addition, the EC50 in test [3] was 11.2 to 37.2 nM. Moreover, the Rmax in test [4] lay within 21.8 to 36.1%.

With `CC[C@H](C)[C@H](N)C(=O)N[C@H]1CCC(=O)NCCC[C@@H](C(=O)N[C@@H](Cc2ccc(O)cc2)C(=O)N[C@@H](CCCNC(=N)N)C(=O)N[C@@H](CC(C)C)C(=O)N[C@@H](CCCNC(=N)N)C(=O)N[C@@H](Cc2ccc(O)cc2)C(N)=O)NC(=O)[C@@H]2CCCN2C(=O)[C@@H](NC(=O)[C@@H](N)[C@@H](C)CC)CCC(=O)NCCC[C@@H](C(=O)N[C@@H](Cc2ccc(O)cc2)C(=O)N[C@@H](CCCNC(=N)N)C(=O)N[C@@H](CC(C)C)C(=O)N[C@@H](CCCNC(=N)N)C(=O)N[C@@H](Cc2ccc(O)cc2)C(N)=O)NC(=O)[C@@H]2CCCN2C1=O` (I: H-IEP[Orn]YRLRY-NH2 / II: H-IEP[Orn]YRLRY-NH2; amide I:2-II:4, I:4-II:2), the Ki is 12.9 nM in test [1] and 63.1 nM in test [2]. The Ratio Ki in the test listed under Homo sapiens turned out to be 4.9. Besides, in test [3], the EC50 was 4.27 nM. The Rmax in test [4] is 33%.
